Experimental data: ChEMBL document CHEMBL1125502, “Structural requirements for neuropeptide Y18-36-evoked hypotension: a systematic study” (1992)
Where a SMILES comes first, the peptide text is derived from it.

What follows are compounds tested on Rattus norvegicus (assay: Change in mean arterial pressure measured 5 min after intra arterial administration at 0.4 mg/kg to male rats.).
Type: functional, Artery
Parameters: unit not given here
Method in brief: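 Conscious, freely moving male Sprague-Dawley rats (240–280 g) with arterial catheters; peptide in saline given IA as a 100-µL bolus (100 µg). MAP recorded by pressure transducer, calculated as [[…] + diastolic]. Baseline set by saline vehicle injection before dosing; change read 5 min post-dose relative to pre-dose control. Mean ± SEM, n ≥ 3.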

Row | Structure (SMILES) | Delta MAP
1 | CC[C@H](C)[C@H](NC(=O)[C@H](Cc1ccc(O)cc1)NC(=O)[C@H](Cc1c[nH]cn1)NC(=O)[C@H](CCCN=C(N)N)NC(=O)[C@H](CC(C)C)NC(=O)[C@H](C)NC(=O)[C@H](CO)NC(=O)[C@H](Cc1ccc(O)cc1)NC(=O)[C@H](Cc1ccc(O)cc1)NC(=O)[C@H](CCCN=C(N)N)NC(=O)[C@H](C)N)C(=O)N[C@@H](CC(N)=O)C(=O)N[C@@H](CC(C)C)C(=O)N[C@H](C(=O)N[C@H](C(=O)N[C@@H](CCCN=C(N)N)C(=O)N[C@@H](CCC(N)=O)C(=O)N[C@@H](CCCN=C(N)N)C(=O)N[C@@H](Cc1ccc(O)cc1)C(=O)N[C@@H](Cc1ccc(O)cc1)C(=O)O)[C@@H](C)O)[C@@H](C)CC | -8.35
2 | CC[C@H](C)[C@H](NC(=O)[C@H](Cc1ccc(O)cc1)NC(=O)[C@H](Cc1c[nH]cn1)NC(=O)[C@H](CCCN=C(N)N)NC(=O)[C@H](CC(C)C)NC(=O)[C@H](C)NC(=O)[C@H](CO)NC(=O)[C@H](Cc1ccc(O)cc1)NC(=O)[C@H](Cc1ccc(O)cc1)NC(=O)[C@H](CCCN=C(N)N)NC(=O)[C@H](C)NC(C)=O)C(=O)N[C@@H](CC(N)=O)C(=O)N[C@@H](CC(C)C)C(=O)N[C@H](C(=O)N[C@H](C(=O)N[C@@H](CCCN=C(N)N)C(=O)N[C@@H](CCC(N)=O)C(=O)N[C@@H](CCCN=C(N)N)C(=O)N[C@@H](Cc1ccc(O)cc1)C(N)=O)[C@@H](C)O)[C@@H](C)CC | 12
3 | CC[C@H](C)[C@H](NC(=O)[C@H](Cc1ccc(O)cc1)NC(=O)[C@H](Cc1c[nH]cn1)NC(=O)[C@H](CCCN=C(N)N)NC(=O)[C@H](CC(C)C)NC(=O)[C@H](C)NC(=O)[C@H](CO)NC(=O)[C@H](Cc1ccc(O)cc1)NC(=O)[C@H](Cc1ccc(O)cc1)NC(=O)[C@H](CCCN=C(N)N)NC(=O)[C@H](C)N)C(=O)N[C@@H](CC(N)=O)C(=O)N[C@@H](CC(C)C)C(=O)N[C@H](C(=O)N[C@H](C(=O)N[C@@H](CCCN=C(N)N)C(=O)N[C@@H](CCC(N)=O)C(=O)N[C@@H](CCCN=C(N)N)C(=O)N[C@@H](Cc1ccc(O)cc1)C(=O)O)[C@@H](C)O)[C@@H](C)CC | -4.75
4 | CC[C@H](C)[C@H](NC(=O)[C@H](Cc1ccccc1)NC(=O)[C@H](Cc1c[nH]cn1)NC(=O)[C@H](CCCN=C(N)N)NC(=O)[C@H](CC(C)C)NC(=O)[C@H](C)NC(=O)[C@H](CO)NC(=O)[C@H](Cc1ccccc1)NC(=O)[C@H](Cc1ccccc1)NC(=O)[C@H](CCCN=C(N)N)NC(=O)[C@H](C)N)C(=O)N[C@@H](CC(N)=O)C(=O)N[C@@H](CC(C)C)C(=O)N[C@H](C(=O)N[C@H](C(=O)N[C@@H](CCCN=C(N)N)C(=O)N[C@@H](CCC(N)=O)C(=O)N[C@@H](CCCN=C(N)N)C(=O)N[C@@H](Cc1ccccc1)C(N)=O)[C@@H](C)O)[C@@H](C)CC (H-ARFFSALRHFINLITRQRF-NH2) | 12.33
5 | CC[C@H](C)[C@H](NC(=O)[C@H](Cc1ccccc1)NC(=O)[C@H](Cc1c[nH]cn1)NC(=O)[C@H](CCCN=C(N)N)NC(=O)[C@H](CC(C)C)NC(=O)[C@H](C)NC(=O)[C@H](CO)NC(=O)[C@H](Cc1ccc(O)cc1)NC(=O)[C@H](Cc1ccccc1)NC(=O)[C@H](CCCN=C(N)N)NC(=O)[C@H](C)N)C(=O)N[C@@H](CC(N)=O)C(=O)N[C@@H](CC(C)C)C(=O)N[C@H](C(=O)N[C@H](C(=O)N[C@@H](CCCN=C(N)N)C(=O)N[C@@H](CCC(N)=O)C(=O)N[C@@H](CCCN=C(N)N)C(=O)N[C@@H](Cc1ccccc1)C(N)=O)[C@@H](C)O)[C@@H](C)CC (H-ARFYSALRHFINLITRQRF-NH2) | 3
6 | CC[C@H](C)[C@H](NC(=O)[C@H](Cc1ccccc1)NC(=O)[C@H](Cc1c[nH]cn1)NC(=O)[C@H](CCCN=C(N)N)NC(=O)[C@H](CC(C)C)NC(=O)[C@H](C)NC(=O)[C@H](CO)NC(=O)[C@H](Cc1ccccc1)NC(=O)[C@H](Cc1ccc(O)cc1)NC(=O)[C@H](CCCN=C(N)N)NC(=O)[C@H](C)N)C(=O)N[C@@H](CC(N)=O)C(=O)N[C@@H](CC(C)C)C(=O)N[C@H](C(=O)N[C@H](C(=O)N[C@@H](CCCN=C(N)N)C(=O)N[C@@H](CCC(N)=O)C(=O)N[C@@H](CCCN=C(N)N)C(=O)N[C@@H](Cc1ccccc1)C(N)=O)[C@@H](C)O)[C@@H](C)CC (H-ARYFSALRHFINLITRQRF-NH2) | 7.66
7 | CC(C)C[C@H](NC(=O)[C@H](C)NC(=O)[C@H](CO)NC(=O)[C@H](Cc1ccc(O)cc1)NC(=O)[C@H](Cc1ccc(O)cc1)NC(=O)[C@H](CCCN=C(N)N)NC(=O)[C@H](C)N)C(N)=O (H-ARYYSAL-NH2) | 3.33
8 | CC(C)C[C@H](NC(=O)[C@H](C)NC(=O)[C@H](CO)NC(=O)[C@H](Cc1ccc(O)cc1)NC(=O)[C@H](Cc1ccc(O)cc1)NC(=O)[C@H](CCCN=C(N)N)NC(=O)[C@H](C)N)C(=O)N[C@@H](CCCN=C(N)N)C(N)=O (H-ARYYSALR-NH2) | 4.67
9 | CC[C@H](C)[C@H](NC(=O)[C@H](Cc1ccccc1)NC(=O)[C@H](Cc1c[nH]cn1)NC(=O)[C@H](CCCN=C(N)N)NC(=O)[C@H](CC(C)C)NC(=O)[C@H](C)NC(=O)[C@H](CO)NC(=O)[C@H](Cc1ccc(O)cc1)NC(=O)[C@H](Cc1ccc(O)cc1)NC(=O)[C@H](CCCN=C(N)N)NC(=O)[C@H](C)N)C(=O)N[C@@H](CC(N)=O)C(=O)N[C@@H](CC(C)C)C(=O)N[C@H](C(=O)N[C@H](C(=O)N[C@@H](CCCN=C(N)N)C(=O)N[C@@H](CCC(N)=O)C(=O)N[C@@H](CCCN=C(N)N)C(=O)N[C@@H](Cc1ccccc1)C(N)=O)[C@@H](C)O)[C@@H](C)CC (H-ARYYSALRHFINLITRQRF-NH2) | -6
10 | CC(C)C[C@H](NC(=O)[C@H](C)NC(=O)[C@H](CO)NC(=O)[C@H](Cc1ccc(O)cc1)NC(=O)[C@H](Cc1ccc(O)cc1)NC(=O)[C@H](CCCN=C(N)N)NC(=O)[C@H](C)N)C(=O)N[C@@H](CCCN=C(N)N)C(=O)N[C@@H](Cc1c[nH]cn1)C(=O)N[C@@H](Cc1ccc(O)cc1)C(N)=O (H-ARYYSALRHY-NH2) | -12
11 | CC[C@H](C)[C@H](NC(=O)[C@H](Cc1ccc(O)cc1)NC(=O)[C@H](Cc1c[nH]cn1)NC(=O)[C@H](CCCN=C(N)N)NC(=O)[C@H](CC(C)C)NC(=O)[C@H](C)NC(=O)[C@H](CO)NC(=O)[C@H](Cc1ccc(O)cc1)NC(=O)[C@H](Cc1ccc(O)cc1)NC(=O)[C@H](CCCN=C(N)N)NC(=O)[C@H](C)N)C(=O)N[C@@H](CC(N)=O)C(=O)N[C@@H](CC(C)C)C(=O)N[C@H](C(=O)N[C@H](C(N)=O)[C@@H](C)O)[C@@H](C)CC (H-ARYYSALRHYINLIT-NH2) | 0

These compounds were tested on Rattus norvegicus (assay: Plasma histamine level of the peptide after intra arterial administration at time 0 min in rats).
Type: functional, organism-based

Row | Structure (SMILES) | Plasma histamine
12 | CC[C@H](C)[C@H](NC(=O)[C@H](Cc1ccc(O)cc1)NC(=O)[C@H](Cc1c[nH]cn1)NC(=O)[C@H](CCCN=C(N)N)NC(=O)[C@H](CC(C)C)NC(=O)[C@H](C)NC(=O)[C@H](CO)NC(=O)[C@H](Cc1ccc(O)cc1)NC(=O)[C@H](Cc1ccc(O)cc1)NC(=O)[C@H](CCCN=C(N)N)NC(=O)[C@H](C)NC(C)=O)C(=O)N[C@@H](CC(N)=O)C(=O)N[C@@H](CC(C)C)C(=O)N[C@H](C(=O)N[C@H](C(=O)N[C@@H](CCCN=C(N)N)C(=O)N[C@@H](CCC(N)=O)C(=O)N[C@@H](CCCN=C(N)N)C(=O)N[C@@H](Cc1ccc(O)cc1)C(N)=O)[C@@H](C)O)[C@@H](C)CC | 16 ng/mL

These compounds were tested on Rattus norvegicus (assay: Plasma histamine level of the peptide after intra arterial administration at time 5 min in rats).
Type: functional, organism-based

Row | Structure (SMILES) | Plasma histamine
13 | CC[C@H](C)[C@H](NC(=O)[C@H](Cc1ccc(O)cc1)NC(=O)[C@H](Cc1c[nH]cn1)NC(=O)[C@H](CCCN=C(N)N)NC(=O)[C@H](CC(C)C)NC(=O)[C@H](C)NC(=O)[C@H](CO)NC(=O)[C@H](Cc1ccc(O)cc1)NC(=O)[C@H](Cc1ccc(O)cc1)NC(=O)[C@H](CCCN=C(N)N)NC(=O)[C@H](C)NC(C)=O)C(=O)N[C@@H](CC(N)=O)C(=O)N[C@@H](CC(C)C)C(=O)N[C@H](C(=O)N[C@H](C(=O)N[C@@H](CCCN=C(N)N)C(=O)N[C@@H](CCC(N)=O)C(=O)N[C@@H](CCCN=C(N)N)C(=O)N[C@@H](Cc1ccc(O)cc1)C(N)=O)[C@@H](C)O)[C@@H](C)CC | 31.1 ng/mL
